Results taken from ChEMBL document CHEMBL1151808, “Substrate promiscuity of the cyclic dipeptide prenyltransferases from Aspergillus fumigatus ( section sign)” (J Nat Prod, 2009).
The source made the active and inactive calls. The rule behind the calls is not given here.

Key:
Aspergillus fumigatus [1] = assay: Activity at 1.62 uM Aspergillus fumigatus CdpNPT assessed as compound conversion rate at 1 mM after 2 hrs by HPLC analysis in presence of dimethylallyl diphosphate relative to L-tryptophan
Method in brief: (§1)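 His6-CdpNPT (1.62 µM) or His6-FtmPT1 (1.68 µM) with 1 mM tryptophan derivative and 2 mM DMAPP in Tris-HCl pH 7.5/CaCl2, 37 °C for 2 or 16 h. MeOH quench, then RP18 HPLC with 30–70% MeOH gradient. Conversion expressed relative to L-tryptophan; two independent assays.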

Aspergillus fumigatus [2] = assay: Activity at 1.62 uM Aspergillus fumigatus CdpNPT assessed as compound conversion rate at 1 mM after 16 hrs by HPLC analysis in presence of dimethylallyl diphosphate relative to L-tryptophan; method in brief: as §1
[3] = target: Tryprostatin B synthase ftmPT1 (Aspergillus fumigatus) (UniProt Q4WAW7); assay: Activity at 1.68 uM Aspergillus fumigatus FtmPT1 assessed as compound conversion rate at 1 mM after 2 hrs by HPLC analysis in presence of dimethylallyl diphosphate relative to L-tryptophan; method in brief: as §1
Sequence of Tryprostatin B synthase ftmPT1 (Aspergillus fumigatus) (Q4WAW7 whole entry): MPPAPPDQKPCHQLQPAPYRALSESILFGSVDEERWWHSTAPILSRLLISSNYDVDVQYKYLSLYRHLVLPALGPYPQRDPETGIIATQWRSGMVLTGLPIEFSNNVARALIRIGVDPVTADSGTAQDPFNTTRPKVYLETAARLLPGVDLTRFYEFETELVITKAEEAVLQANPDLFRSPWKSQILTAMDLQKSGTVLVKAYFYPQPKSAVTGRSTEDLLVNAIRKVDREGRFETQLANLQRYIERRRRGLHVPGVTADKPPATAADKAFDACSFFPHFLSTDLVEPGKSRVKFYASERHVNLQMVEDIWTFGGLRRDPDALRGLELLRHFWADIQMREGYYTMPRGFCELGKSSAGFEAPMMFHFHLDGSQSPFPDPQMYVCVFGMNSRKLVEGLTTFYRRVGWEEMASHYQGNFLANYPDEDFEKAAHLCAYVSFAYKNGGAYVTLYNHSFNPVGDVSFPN

[4] = target: Tryprostatin B synthase ftmPT1 (Aspergillus fumigatus) (UniProt Q4WAW7); assay: Activity at 1.68 uM Aspergillus fumigatus FtmPT1 assessed as compound conversion rate at 1 mM after 16 hrs by HPLC analysis in presence of dimethylallyl diphosphate relative to L-tryptophan; method in brief: as §1
[5] = target: Tryprostatin B synthase ftmPT1 (Aspergillus fumigatus) (UniProt Q4WAW7); assay: Activity at 0.28 uM Aspergillus fumigatus FtmPT1 assessed as compound conversion at 1 mM after 2 hrs by HPLC analysis in presence of dimethylallyl diphosphate
Method in brief: (§2)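 Performed in 50 mM Tris-HCl (pH 7.5) with 10 mM CaCl2, 1 mM tryptophan or derivative, and 2 mM DMAPP, using purified His6-tagged recombinant enzyme at 37 °C. Reactions were stopped with an equal volume of MeOH and protein removed by centrifugation. Products were quantified by RP18 HPLC as the conversion rate of substrate. Two independent assays were run.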

[6] = target: Tryprostatin B synthase ftmPT1 (Aspergillus fumigatus) (UniProt Q4WAW7); assay: Activity at 0.54 uM Aspergillus fumigatus FtmPT1 assessed as compound conversion at 1 mM after 2 hrs by HPLC analysis in presence of dimethylallyl diphosphate; method in brief: as §2
[7] = target: Tryprostatin B synthase ftmPT1 (Aspergillus fumigatus) (UniProt Q4WAW7); assay: Ratio Kcat to Km for Aspergillus fumigatus FtmPT1 by HPLC analysis relative to L-tryptophan
[8] = target: Tryprostatin B synthase ftmPT1 (Aspergillus fumigatus) (UniProt Q4WAW7); assay: Activity at 1.68 uM Aspergillus fumigatus FtmPT1 assessed as compound conversion at 1 mM after 2 hrs by HPLC analysis in presence of dimethylallyl diphosphate
Aspergillus fumigatus [9] = assay: Activity at 1.62 uM Aspergillus fumigatus CdpNPT assessed as compound conversion rate at 1 mM after 2 hrs by HPLC analysis in presence of dimethylallyl diphosphate; method in brief: as §2
[10] = target: Tryprostatin B synthase ftmPT1 (Aspergillus fumigatus) (UniProt Q4WAW7); assay: Activity at 1.12 uM Aspergillus fumigatus FtmPT1 assessed as compound conversion rate at 1 mM after 16 hrs by HPLC analysis in presence of dimethylallyl diphosphate; method in brief: as §2
Aspergillus fumigatus [11] = assay: Activity at 0.28 uM Aspergillus fumigatus CdpNPT assessed as compound conversion rate at 1 mM after 2 hrs by HPLC analysis in presence of dimethylallyl diphosphate
Method in brief: (§3)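 Recombinant His6-CdpNPT (0.11–1.62 µM) with 1 mM substrate and 2 mM DMAPP in 50 mM Tris-HCl pH 7.5, 10 mM CaCl2, 100 µL, 37 °C for 2 h. Heat-inactivated enzyme served as control. Stopped with MeOH, protein spun off, products read by RP18 HPLC as peaks and retention times, conversion from peak areas.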

Aspergillus fumigatus [12] = assay: Activity at 0.11 uM Aspergillus fumigatus CdpNPT assessed as compound conversion rate at 1 mM after 2 hrs by HPLC analysis in presence of dimethylallyl diphosphate; method in brief: as §3
Aspergillus fumigatus [13] = assay: Activity at 0.11 to 1.62 uM Aspergillus fumigatus CdpNPT assessed as product formation at 1 mM after 2 hrs by HPLC analysis; method in brief: as §3
Aspergillus fumigatus [14] = assay: Activity at Aspergillus fumigatus CdpNPT by HPLC analysis
Method in brief: (§4)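 Kinetics: 2 mM DMAPP (final) with L-tryptophan up to 5 mM, or cyclic dipeptides, in Tris-HCl pH 7.5/CaCl2 at 37 °C. Products quantified by HPLC. Km and kcat from Lineweaver-Burk and Hanes-Woolf plots; kcat/Km expressed as ratio to L-tryptophan.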

Aspergillus fumigatus [15] = assay: Ratio Kcat to Km for Aspergillus fumigatus CdpNPT by HPLC analysis relative to L-tryptophan; method in brief: as §4
Aspergillus fumigatus [16] = assay: Activity at 0.54 uM Aspergillus fumigatus CdpNPT assessed as compound conversion rate at 1 mM after 2 hrs by HPLC analysis in presence of dimethylallyl diphosphate; method in brief: as §3
Aspergillus fumigatus [17] = assay: Activity at 1.62 uM Aspergillus fumigatus CdpNPT assessed as compound conversion rate after 2 hrs by HPLC analysis; method in brief: as §3
[18] = target: Tryprostatin B synthase ftmPT1 (Aspergillus fumigatus) (UniProt Q4WAW7); assay: Activity at 1.12 uM Aspergillus fumigatus FtmPT1 assessed as compound retention time after 2 hrs by HPLC analysis
Method in brief: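 His6-FtmPT1 at 1.12 µM, 100 µL, in 50 mM Tris-HCl pH 7.5, 10 mM CaCl2 with DMAPP, 37 °C for 2 h. HPLC product retention time recorded.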

Aspergillus fumigatus [19] = assay: Activity at 1.62 uM Aspergillus fumigatus CdpNPT assessed as compound retention time after 2 hrs by HPLC analysis; method in brief: as §3

Structure (SMILES) | Activity (Aspergillus fumigatus [1]) [%] | Activity (Aspergillus fumigatus [2]) [%] | Activity [3] [%] | Activity [4] [%] | further results
N[C@H](CC(=O)O)Cc1c[nH]c2ccccc12 | < 3.4 | < 1.1 | < 5.5 | < 1.1 | 
N[C@@H](Cc1c[nH]c2ccc(O)cc12)C(=O)O | < 0.8 | < 0.3 | < 1.3 | < 0.3 | 
NCCc1c[nH]c2ccccc12 | < 3.3 | < 1 | < 5.3 | < 1.1 | 
Cn1cc(CC(N)C(=O)O)c2ccccc21 (racemic) | < 1.1 | < 0.3 | < 1.7 | < 0.3 | 
O=C1N[C@@H](Cc2c[nH]c3ccccc23)C(=O)N2CCC[C@@H]12 |  |  |  |  | Activity [5]: Active; Activity [6]: Active; Ratio [7]: 675; Activity [8]: Active
O=C(O)Cc1c[nH]c2ccccc12 | < 1.7 | 45.3 | < 2.8 | < 0.6 | 
NC(Cc1c[nH]c2ccc(Br)cc12)C(=O)O (racemic) | < 1.2 | < 0.4 | < 1.9 | < 0.4 | 
CC(N)(Cc1c[nH]c2ccccc12)C(=O)O (racemic) | 25 | 24.5 | < 2.3 | 1 | 
NC(Cc1c[nH]c2cc(F)ccc12)C(=O)O (racemic) | 17.7 | 13.8 | 55.1 | 55.5 | 
N[C@@H](Cc1c[nH]c2ccc(F)cc12)C(=O)O | < 0.7 | 1.9 | < 1.2 | 4.3 | 
Cc1ccc2[nH]cc(CC(N)C(=O)O)c2c1 (racemic) | < 1.5 | 20.2 | < 2.4 | 10.3 | 
Cc1ccc2c(CC(N)C(=O)O)c[nH]c2c1 (racemic) | < 0.9 | 13.5 | 148 | 96 | 
N[C@@H](Cc1ccc(O)cc1)C(=O)O |  |  |  |  | Activity (Aspergillus fumigatus [9]): inactive; Activity [10]: inactive
Cc1cccc2[nH]cc(CC(N)C(=O)O)c12 (racemic) | 72.6 | 61.4 | 16 | 19.4 | 
O=C1N[C@H](Cc2c[nH]c3ccccc23)C(=O)N[C@H]1Cc1ccc(O)cc1 |  |  |  |  | Activity (Aspergillus fumigatus [11]): Active; Activity (Aspergillus fumigatus [12]): Active; Activity (Aspergillus fumigatus [13]): Active; Km (Aspergillus fumigatus [14]): 128 µM; kcat (Aspergillus fumigatus [14]): 0.46 s⁻¹; Ratio (Aspergillus fumigatus [15]): 598; Activity (Aspergillus fumigatus [16]): Active
CN[C@@H](Cc1c[nH]c2ccccc12)C(=O)O | 126 | 114 | < 3.7 | 29.4 | 
Cc1cccc2c(CC(N)C(=O)O)c[nH]c12 (racemic) | 50.6 | 37.9 | 76.4 | 64.1 | 
N[C@@H](Cc1c[nH]c2ccccc12)C(=O)O |  |  |  |  | Activity (Aspergillus fumigatus [13]): Active; Km (Aspergillus fumigatus [14]): 830 µM; kcat (Aspergillus fumigatus [14]): 0.005 s⁻¹; Activity (Aspergillus fumigatus [17]): 18.1%; Activity [18]: 13.9 min; Activity (Aspergillus fumigatus [19]): 16.5 min
